# Published values collected from several papers.
# Compare with care: the assays were run in different laboratories.
# Target: Casein kinase II subunit alpha (CSNK2A1, Homo sapiens, UniProt P68400)
SMILES,observed,action,technique,tested at,measurement,result
COc1cc2ncnc(Nc3ccc(Oc4ccccc4)cc3C)c2cc1OC,enzyme activity,inhibitor,,1 µM,inhibition,11%
FC(F)(F)c1ccc2c(c1)nc(-c1cccnc1)n2C1CC1,cell-free assay,,competition with immobilised ligand,1 µM,remaining binding,100%
O=C1NC(=O)c2cc(Nc3ccc(F)cc3)c(Nc3ccc(F)cc3)cc21,cell-free assay,inhibitor,,0.5 µM,remaining signal,95.7%
C[C@@H]1CN(c2cc(-c3n[nH]c4ccc(OC5(C)CC5)cc34)ncn2)C[C@H](C)O1,cell-free assay,,competition with immobilised ligand,0.1 µM,remaining binding,66%
CNC(=O)c1cc(Oc2ccc(NC(=O)Nc3ccc(Cl)c(C(F)(F)F)c3)cc2)ccn1,cell-free assay,,,0.5 µM,remaining signal,108%
COc1cccc(CNC(=O)c2nc3scc(COCc4ccc(C(=O)O)cc4)c3c(=O)[nH]2)c1,cell-free assay,,competition with immobilised ligand,1 µM,remaining binding,90.7%
Cc1ccc(NC(=O)c2ccc(C)c(C(F)(F)F)c2)cc1C#Cc1nn(C2CCC(O)CC2)c2ncnc(N)c12 (stereo not shown),cell-free assay,inhibitor,,10 µM,remaining signal,105%
Cn1c2c(Cl)c(Cl)ccc2c2cc[nH]c(=O)c21,thermal stability,,DSF,10 µM,ΔTm,1.3 °C
O=C(Nc1cnn(-c2csc(C(=O)NC3COC3)c2)c1)Nc1c(F)cccc1Cl,enzyme activity,inhibitor,,5 µM,remaining activity,90.5%
CN(c1ncccc1CNc1nc(Nc2ccc3c(c2)CC(=O)N3)ncc1C(F)(F)F)S(C)(=O)=O,enzyme activity,inhibitor,,1 µM,inhibition,50.7%
Nc1nc(Nc2ccccc2)sc1C(=O)c1c(F)cccc1F,enzyme activity,inhibitor,,10 µM,remaining activity,111%
CCCOc1ccc(OC)c(F)c1C(=O)c1ccc(C(=O)N[C@@H]2CNC[C@H]2NC(=O)c2ccc3[nH]ncc3c2)cc1,enzyme activity,inhibitor,,10 µM,remaining activity,108%
CC(C)(C)c1nc2c(s1)c1nc(N)ncc1c1ccc(NS(=O)(=O)c3c(F)cccc3F)c(F)c12,enzyme activity,inhibitor,radiometric,1 µM,remaining activity,88%
Cc1cc(NC(=O)c2cccc3cc(-c4cccc5[nH]nc(N)c45)ccc23)ccc1F,enzyme activity,inhibitor,,0.1 µM,activity vs control,109%
O=C1Nc2ccc(Cl)cc2C1=Cc1cc(Cl)c(O)c(Cl)c1,cell-free assay,,,0.5 µM,remaining signal,26.5%
CC(C)(O)[C@H]1CC[C@H](Nc2ccc3ncc(-c4cccc(C(F)(F)F)c4)n3n2)CC1,enzyme activity,inhibitor,,1 µM,remaining activity,61%
Cn1c2c(c3ccc(Cl)c(Cl)c31)C(C#N)C1(CCN(C(=O)OC(C)(C)C)CC1)NC2=O (racemic),thermal stability,,DSF,10 µM,ΔTm,-0.1 °C
NS(=O)(=O)c1cc(NC(=O)Cc2ccccc2)ccc1Oc1cccc(Cl)c1,cell-free assay,,competition with immobilised ligand,1 µM,remaining binding,96%
CCN(CC)CCNC(=O)c1c(C)[nH]c(/C=C2\C(=O)Nc3ccc(F)cc32)c1C,enzyme activity,inhibitor,,0.3 µM,inhibition,-7%
Cn1c(=O)n(-c2ccc(C(C)(C)C#N)cc2)c2c3cc(-c4cnc5ccccc5c4)ccc3ncc21,enzyme activity,inhibitor,,10 µM,remaining activity,79%
O=C(O)c1cc(-c2ccc(C3CCNCC3)cc2)c2ccc(-c3ccc(C(F)(F)F)cc3)cc2c1,cell-free assay,,competition with immobilised ligand,1 µM,remaining binding,100%
Cc1cnc(NC2CCOCC2)nc1-n1cnc(C(=O)NC(CN)c2cc(F)cc(Cl)c2)c1 (stereo not shown),enzyme activity,inhibitor,radiometric,1 µM,remaining activity,106%
COc1cc(Nc2cnc(C#N)c(O[C@H](C)CN(C)C)n2)ncc1-c1cnn(C)c1,enzyme activity,inhibitor,radiometric,1 µM,remaining activity,110%
CN([C@@H]1CCc2c(CC(=O)O)c3ccccc3n2C1)S(=O)(=O)c1ccc(F)cc1,cell-free assay,,competition with immobilised ligand,1 µM,remaining binding,82%
CC(C)(C)C(=O)c1sc(NC2CCCCC2)nc1N,enzyme activity,inhibitor,,10 µM,remaining activity,118%
O=C1CCc2cc(Nc3cc(OC4CCOCC4)c([N+](=O)[O-])cc3Cl)ccc2N1,cell-free assay,,competition with immobilised ligand,1 µM,remaining binding,84%
Cn1c2c(c3ccccc31)C(C#N)C(C)(C)NC2=O (stereo not shown),thermal stability,,DSF,10 µM,ΔTm,0.8 °C
CCCS(=O)(=O)Nc1ccc(F)c(C(=O)c2c[nH]c3ncc(-c4ccc(Cl)cc4)cc23)c1F,enzyme activity,inhibitor,,1 µM,inhibition,< 10%
Cc1ccc(Nc2nccc(N(C)c3ccc4c(C)n(C)nc4c3)n2)cc1S(N)(=O)=O,enzyme activity,inhibitor,,10 µM,inhibition,-7%
CN([C@@H]1CCc2c(CC(=O)O)c3cc(S(C)(=O)=O)ccc3n2C1)S(=O)(=O)c1ccc(F)cc1,cell-free assay,,competition with immobilised ligand,1 µM,remaining binding,91%
CN1CCC2(CC1)NC(=O)c1c(c3ccc(Cl)c(Cl)c3n1C)C2C#N (racemic),thermal stability,,DSF,10 µM,ΔTm,2.5 °C
